# The source made the active and inactive calls. The calls are words filed in the database; no cut-off is given here.
# Legend:
# [1] = system: Candida parapsilosis; test: Increase in PDB1 gene expression in Candida parapsilosis CLIB214 at 50 uM after 2 hrs by microarray based transcriptional profiling relative to control; assay type: functional
# Summary of the method: (§1)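 Strain grown overnight in YPD at 30°C, diluted to A600 0.2 in YPD at 30°C; farnesol (40 mM methanol stock) added at 4 h (A600 0.8), final 50 μM; methanol-only control. Cells collected 2 h later for RNA. Labelled cDNA from 25 μg total RNA (Cy3/Cy5-dCTP) hybridized to 68-mer oligo arrays at 42°C ~16 h; six individual comparisons analysed statistically.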
# [2] = system: Candida parapsilosis; test: Reduction in ERG9 gene expression in Candida parapsilosis CLIB214 by RT-PCR; assay type: functional, organism-based
# Summary of the method: (§2)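 Cultures in YPD at 30°C, diluted to A600 0.2; 50 μM farnesol (final) or methanol added at 4 h, RNA harvested 2 h later. RT-PCR: 95°C hot start 1 min 30 s, then 26 cycles (95°C 40 s, 55°C 2 min, 72°C 3 min), final 72°C 5 min; each gene signal normalized to ACT1.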
# [3] = system: Candida parapsilosis; test: Increase in CGD gene ortholog accession number orf19.7235 expression in Candida parapsilosis CLIB214 at 50 uM after 2 hrs by microarray based transcriptional profiling relative to control; assay type: functional
# Summary of the method: (§3)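 Strain CLIB214 grown overnight in YPD at 30°C, diluted to A600 0.2 in fresh YPD at 30°C. After 4 h (A600 0.8), farnesol (40 mM methanol stock) added to 50 μM final, or an equal methanol volume as control; cells harvested 2 h later. RNA was accepted only with a 28S/18S ratio of 1.6–2.2. Cy3/Cy5-dCTP-labelled cDNA was made from 25 μg total RNA. Hybridisation was to duplicate-spotted 68-mer oligo arrays (3,849 genes) at 42°C for about 16 h. Six individual comparisons.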
# [4] = system: Candida parapsilosis; test: Increase in ADH7 gene expression in Candida parapsilosis CLIB214 by RT-PCR; assay type: functional, organism-based
# Summary of the method: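 RNA came from YPD cultures at 30°C given farnesol or methanol at 4 h (A600 0.8), harvested after 2 h. RT-PCR: 95°C hot start for 1.5 min, then 26 cycles (95°C 40 s, 55°C 2 min, 72°C 3 min), then a 5-min final extension at 72°C. Each gene's signal normalised to ACT1.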
# [5] = system: Candida parapsilosis; test: Antifungal activity against Candida parapsilosis CLIB214 assessed as growth inhibition at 50 uM added after 6 hrs of bacterial growth measured after 2 hrs; assay type: functional; conditions: Lodderomyces parapsilosis
# Summary of the method: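 Overnight YPD culture at 30°C diluted to A600 0.2 in YPD. Farnesol added to 50 μM final at 2, 4, 6 or 8 h of growth (A600 about 0.8 at 4 h, 2.3 at 6 h, 6 at 8 h). Growth compared with methanol controls by A600 or cell counts.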
# [6] = system: Candida parapsilosis; test: Decrease in CGD gene ortholog accession number orf19.3704 expression in Candida parapsilosis CLIB214 at 50 uM after 2 hrs by microarray based transcriptional profiling relative to control; assay type: functional
# Summary of the method: (§4)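 Cells in YPD at 30°C treated with 50 μM farnesol at 4 h, with a methanol control. RNA harvested 2 h later and kept only if 28S/18S ratio was 1.6–2.2 with no degradation. 25 μg total RNA oligo-dT primed and labeled with Cy3/Cy5-dCTP. Labeled cDNA hybridized about 16 h at 42°C to duplicate-spotted 68-mer oligo arrays. Six individual comparisons analyzed statistically.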
# [7] = system: Candida parapsilosis; test: Reduction in ERG1 gene expression in Candida parapsilosis CLIB214 by RT-PCR; assay type: functional, organism-based; summary of the method: as §2
# [8] = system: Candida parapsilosis; test: Increase in GenBank accession number NP_943633.1 expression in Candida parapsilosis CLIB214 at 50 uM after 2 hrs by microarray based transcriptional profiling relative to control; assay type: functional; summary of the method: as §1
# [9] = system: Candida parapsilosis; test: Decrease in CGD gene ortholog accession number orf19.4372 expression in Candida parapsilosis CLIB214 at 50 uM after 2 hrs by microarray based transcriptional profiling relative to control; assay type: functional; summary of the method: as §4
# [10] = system: Candida parapsilosis; test: Antifungal activity against Candida parapsilosis CLIB214 assessed as growth inhibition in presence of 10% fetal calf serum at 30 degC; assay type: functional, organism-based
# Summary of the method: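 YPD cultures started at A600 0.2, supplemented with 10% (vol/vol) fetal calf serum, and grown at 30°C or 37°C. Farnesol added with the serum. Growth monitored by A600 or cell counting.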
# [11] = system: Candida parapsilosis; test: Decrease in CTN1 gene expression in Candida parapsilosis CLIB214 at 50 uM after 2 hrs by microarray based transcriptional profiling relative to control; assay type: functional; summary of the method: as §3
# [12] = system: Candida parapsilosis; test: Decrease in CGD gene ortholog accession number orf19.1728 expression in Candida parapsilosis CLIB214 at 50 uM after 2 hrs by microarray based transcriptional profiling relative to control; assay type: functional; summary of the method: as §4
# [13] = system: Candida parapsilosis; test: Increase in CGD gene ortholog accession number orf19.854 expression in Candida parapsilosis CLIB214 at 50 uM after 2 hrs by microarray based transcriptional profiling relative to control; assay type: functional; summary of the method: as §1
# [14] = system: Candida parapsilosis; test: Decrease in CGD gene ortholog accession number orf19.2517 expression in Candida parapsilosis CLIB214 at 50 uM after 2 hrs by microarray based transcriptional profiling relative to control; assay type: functional; summary of the method: as §4
# [15] = system: Candida parapsilosis; test: Increase in CGD gene ortholog accession number orf19.3617 expression in Candida parapsilosis CLIB214 at 50 uM after 2 hrs by microarray based transcriptional profiling relative to control; assay type: functional; summary of the method: as §3
# [16] = system: Candida parapsilosis; test: Increase in NIT2 gene expression in Candida parapsilosis CLIB214 at 50 uM after 2 hrs by microarray based transcriptional profiling relative to control; assay type: functional; summary of the method: as §1
# [17] = system: Candida parapsilosis; test: Increase in CGD gene ortholog accession number orf19.3185 expression in Candida parapsilosis CLIB214 at 50 uM after 2 hrs by microarray based transcriptional profiling relative to control; assay type: functional; summary of the method: as §3
# [18] = system: Candida parapsilosis; test: Increase in ARP3 gene expression in Candida parapsilosis CLIB214 at 50 uM after 2 hrs by microarray based transcriptional profiling relative to control; assay type: functional; summary of the method: as §3
# [19] = system: Candida parapsilosis; test: Decrease in CGD gene ortholog accession number orf19.4449 expression in Candida parapsilosis CLIB214 at 50 uM after 2 hrs by microarray based transcriptional profiling relative to control; assay type: functional; summary of the method: as §4
# [20] = system: Candida parapsilosis; test: Decrease in CGD gene ortholog accession number orf19.4947 expression in Candida parapsilosis CLIB214 at 50 uM after 2 hrs by microarray based transcriptional profiling relative to control; assay type: functional; summary of the method: as §4
# [21] = system: Candida parapsilosis; test: Effect on GAD1 gene expression in Candida parapsilosis CLIB214 by microarray based transcriptional profiling; assay type: functional, organism-based; summary of the method: as §3
# [22] = system: Candida parapsilosis; test: Decrease in CGD gene ortholog accession number orf19.2097 expression in Candida parapsilosis CLIB214 at 50 uM after 2 hrs by microarray based transcriptional profiling relative to control; assay type: functional; summary of the method: as §4
# [23] = system: Candida parapsilosis; test: Decrease in CGD gene ortholog accession number orf19.3051 expression in Candida parapsilosis CLIB214 at 50 uM after 2 hrs by microarray based transcriptional profiling relative to control; assay type: functional; summary of the method: as §4
# [24] = system: Candida parapsilosis; test: Decrease in CGD gene ortholog accession number orf19.5212 expression in Candida parapsilosis CLIB214 at 50 uM after 2 hrs by microarray based transcriptional profiling relative to control; assay type: functional; summary of the method: as §4
# [25] = system: Candida parapsilosis; test: Increase in PDE2 gene expression in Candida parapsilosis CLIB214 at 50 uM after 2 hrs by microarray based transcriptional profiling relative to control; assay type: functional; summary of the method: as §1
structure (smiles),measurement,setting,value
CC(C)=CCC/C(C)=C/CC/C(C)=C/CO [FARNESOL],fold change (FC),[1],1.7
same,Activity,[2],Active
same,fold change (FC),[3],1.56
same,Activity,[4],Active
same,inhibition at 50 µM,[5],40.5%
same,fold change (FC),[6],1.96
same,Activity,[7],Active
same,fold change (FC),[8],2.81
same,fold change (FC),[9],1.67
same,Activity,[10],inactive
same,fold change (FC),[11],1.92
same,fold change (FC),[12],1.59
same,fold change (FC),[13],1.69
same,fold change (FC),[14],1.69
same,fold change (FC),[15],1.55
same,fold change (FC),[16],1.86
same,fold change (FC),[17],1.6
same,fold change (FC),[18],1.67
same,fold change (FC),[19],1.59
same,fold change (FC),[20],1.58
same,Activity,[21],inactive
same,fold change (FC),[22],1.53
same,fold change (FC),[23],1.67
same,fold change (FC),[24],2.33
same,fold change (FC),[25],1.67

# From ChEMBL document CHEMBL1157379, “Transcriptional response of Candida parapsilosis following exposure to farnesol” (2007)
